Only some compounds are listed: those with a hit (about 2.6% of all), similar ones and a draw of the others.
ABHD5 PLIN5 PPI: ABHD5-PLIN5 interaction inhibitors, primary screen, cell lysate, split luciferase complementation, luminescence; Perilipin-5 (Homo sapiens) + 1-acylglycerol-3-phosphate O-acyltransferase ABHD5 (Homo …; Split G. princeps luciferase complementation, 4 h; inhibition, % at 4 µM; hit rate 0.78% among 360,000;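 active means inhibition above the mean inhibition across every tested compound plus 3 SD, cut at about 22% in these data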;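 further: 0% = DMSO only wells and the 100% control is not disclosed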
Target sequence (Q00G26 whole entry, looked up): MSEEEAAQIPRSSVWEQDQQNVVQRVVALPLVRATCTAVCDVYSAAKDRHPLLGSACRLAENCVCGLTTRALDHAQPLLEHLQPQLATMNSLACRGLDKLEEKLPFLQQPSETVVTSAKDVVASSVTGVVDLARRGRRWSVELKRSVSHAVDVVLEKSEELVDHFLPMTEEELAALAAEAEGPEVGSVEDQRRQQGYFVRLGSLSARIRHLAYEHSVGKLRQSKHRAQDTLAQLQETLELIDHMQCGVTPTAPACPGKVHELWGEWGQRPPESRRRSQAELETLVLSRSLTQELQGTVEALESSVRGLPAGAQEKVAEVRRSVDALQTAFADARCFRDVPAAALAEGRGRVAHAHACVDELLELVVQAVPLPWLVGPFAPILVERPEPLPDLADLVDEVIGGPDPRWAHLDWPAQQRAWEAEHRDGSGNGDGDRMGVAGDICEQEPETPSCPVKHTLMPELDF
Target sequence (Q8WTS1 whole entry, looked up): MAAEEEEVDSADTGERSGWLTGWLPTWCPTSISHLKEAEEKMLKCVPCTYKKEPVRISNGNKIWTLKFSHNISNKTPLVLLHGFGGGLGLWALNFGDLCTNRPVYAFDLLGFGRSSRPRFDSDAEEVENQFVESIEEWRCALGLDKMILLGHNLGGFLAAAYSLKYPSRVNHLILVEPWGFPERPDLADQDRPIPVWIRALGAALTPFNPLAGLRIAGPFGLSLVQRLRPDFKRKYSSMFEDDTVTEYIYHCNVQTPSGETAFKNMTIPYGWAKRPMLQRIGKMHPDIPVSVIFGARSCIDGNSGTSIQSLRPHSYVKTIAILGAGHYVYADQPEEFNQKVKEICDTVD
HCV core dimer: inhibitors of HCV core protein dimerization, primary screen, biochemical, TR-FRET, high-throughput. TR-FRET GST/Flag-core106 dimerization, 1536-well. hit rate 0.33% among 300,000. inhibition, % at 5 µM;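 active means inhibition above the mean of all tested compounds plus 3 SD, set per screening campaign, cut at about 45% in these data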
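Assay system – GST-tagged and Flag-tagged HCV core protein residues 1-106 · Quantity – core106 proteins, GST 13.5 nM and Flag 17 nM · Benchmarks – unlabelled core106 and no-GST-core106 wells · Read-out basis – percent inhibition of core106 dimerization signal · Detection – time-resolved FRET, ex 340 nm, em 617 and 671 nm · Schedule – 4 h at 22.5 °C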
NadD block: inhibitors of S. aureus NadD, primary screen, biochemical, colorimetric, uHTS; inhibition, % at 20 µM; AID 602399, 2012; purified NadD enzyme, colorimetric absorbance read-out; hit rate 0.78% among 360,000; in the data active means inhibition above about 26%
rCAG binder: binders of r(CAG) RNA repeats, primary screen, biochemical, fluorescence; AID 651821, 2012; inhibition, % at 3 µM; hit rate 1.3% among 370,000; r(CAG) RNA repeat, TO-PRO-1 dye displacement fluorescence;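 active means inhibition above the plate cutoff, the mean of all test compounds on that plate plus 3 SD, cut at about 35% in these data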;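 further: 0% = DMSO alone and 100% = 100 µM mitoxantrone as full dye displacement; higher means more dye released from RNA so lower well fluorescence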
* hit, by the source's call; · = not tested or not shown.

SMILES | ABHD5 PLIN5 PPI | HCV core dimer | NadD block | rCAG binder
CC(C)c1ccc(C(CC(=O)c2ccc(Cl)cc2)C(=O)O)cc1 (centres undefined) | -8 | 10 | -2 | 45*
COC(=O)[C@]12C[C@H](CC(=O)N3CCN(C(=O)C4CC4)CC3)C(=O)N(Cc3ccco3)C1=C[C@H](C(C)(C)C)O[C@@H]2C | · | · | · | 3
Cc1ccc2c(CC(=O)OCc3cc(=O)n4c(n3)sc3ccccc34)coc2c1 | 5 | 90* | 10 | 8
COc1cccc(C(=O)N2CCC[C@H]2C(=O)N2CCC[C@H]2C(=O)NCc2ccncc2)c1 | -1 | · | 4 | -1
CCCNC(=O)Cn1c(=O)/c(=C/c2ccc(-c3cccc([N+](=O)[O-])c3)o2)s/c1=C\C(=O)C(C)(C)C | 4 | · | 18 | 15
O=C(Cn1nc(-c2ccccc2)ccc1=O)NCCc1ccccc1F | · | · | · | 2
OC(c1ccccc1)(c1ccccc1)C1CCN(CCCNc2ccc(C(F)(F)F)cc2)CC1 | · | · | · | -1
N#C/C(=C/c1ccccc1OCc1ccc(F)cc1)c1ccc(C(=O)O)cc1 | -3 | 21 | 2 | 32
C[C@@H](CN1CCC[C@H]1CN1C(N)=NC[C@@H]1Cc1ccccc1)N1C[C@@H](Cc2ccccc2)N(CCc2ccc(Cl)c(Cl)c2)C1=N | 41* | · | 4 | ·
O=C(CCN1C(=O)S/C(=C\c2ccccc2)C1=O)N1CCCCC1 | 12 | -5 | 1 | -4
CC(C)(C)S(=O)N1Cc2cc(C(=O)NCc3ccc(Oc4ccccc4)cc3)nc(-c3cccc(-c4cc5ccccc5o4)c3)c2[C@@H]1CCO (some centres undefined) | 7 | · | 32* | ·
CCOc1cc(CCNC(=O)c2cc3ccsc3n2C)ccc1OC | · | · | · | 1
CS(=O)(=O)c1ccc(S(=O)CC(=O)OCc2ccccc2)c([N+](=O)[O-])c1 (centres undefined) | 40* | · | -1 | 5
CCc1ccc(OCC(=O)N/N=C\c2ccco2)c([N+](=O)[O-])c1 | -3 | 54* | -1 | 10
CC(C)N(C(=O)[C@H]1C[C@H](CC(=O)NCc2cccc(C(F)(F)F)c2)C(=O)N2CCc3c([nH]c4cc(-c5ccco5)ccc34)[C@]12C)C(C)C | 22* | · | 9 | 11
O=C(N/N=C/c1cc(Cl)cc([N+](=O)[O-])c1O)c1cc(-c2ccccn2)nc2ccccc12 | 5 | 11 | 32* | ·
O=C1/C(=C/c2ccccn2)SC(=S)N1NS(=O)(=O)c1ccccc1 | 4 | -1 | 2 | 32
C/C(=N\Nc1ccc(F)cc1F)c1ccc(F)cc1 | · | 54* | · | ·
Cc1ccc(OC(=O)CCC(=O)Nc2ccc(S(=O)(=O)Nc3cc(C)on3)cc2)cc1 | 4 | -2 | 4 | -1
CCCCC(=O)Nc1ccc(C(N)=O)cc1 | -2 | -9 | -8 | 4
COc1ccc(-n2c(SCC(=O)Nc3ccccc3C)nc(O)c(Cc3ccccc3)c2=O)cc1 | -6 | 3 | 8 | 17
CC(Oc1ccc(Br)cc1)c1nc2c3ccccc3nc(=S)n2[nH]1 (centres undefined) | 2 | 14 | 7 | 36*
CCc1cc(=O)oc2cc(C)c(CN3CCCC(C)C3)c(O)c12 (centres undefined) | 1 | 61* | 5 | 27
COC(=O)[C@@]12CCCCC3=C1N(CCC3)C(=O)[C@H]2CC(=O)NCCCN1CCCC1=O | · | · | · | 1
C=COC(=O)CSc1snc(SCC(=O)OC)c1C#N | 4 | 89* | -2 | 2
SMILES | ABHD5 PLIN5 PPI | HCV core dimer | NadD block | rCAG binder
COc1ccccc1/C=C/C(=O)OCC(=O)Nc1nnc(-c2ccccc2)o1 | 3 | · | 15 | 30
COc1cc2ccccc2cc1C(=O)O | 0 | -6 | 1 | 3
Cc1ccc(/C=C/C(=O)Nc2ccc([N+](=O)[O-])cc2)o1 | 29* | -4 | 12 | 28
CCOC(=O)C1=C(CSc2nc3c(cc2C#N)CN(C)CC3)OC(N)=C(C#N)C1c1ccccc1 (centres undefined) | -6 | 52* | 11 | 23
CC(C)(C)c1ccc(OCCCN2CCC(C(O)(c3ccccc3)c3ccccc3)CC2)cc1 | · | · | · | 4
O[C@H](COc1ccccc1)CN1CCC(C(O)(c2ccccc2)c2ccccc2)CC1 | · | · | · | 0
COc1ccc(Nc2cc(C)nc(NCc3ccccc3)n2)cc1 | 22* | -5 | 1 | 7
CC(C)CC(=O)Nc1nnc(-c2ccco2)s1 | -2 | -1 | -6 | 1
Cc1cc(C)c(S(=O)(=O)N2CCOC2CNC(=O)C(=O)NCCc2ccc(S(N)(=O)=O)cc2)c(C)c1 (centres undefined) | 2 | 50* | -2 | 9
Cc1cc(C(=O)OCC(=O)c2cccc([N+](=O)[O-])c2)c2cccc(C)c2n1 | -4 | 88* | 6 | 11
O=C(Nc1nnc(COc2ccccc2F)s1)Nc1ccccc1F | -7 | -2 | -5 | 29
CCOc1ccccc1-c1c2cc(O)c(=O)cc-2oc2cc(O)c(O)cc12 | 27* | · | 27 | ·
Cc1ccc2nc(N(CCCN(C)C)C(=O)CCc3ccccc3)sc2c1 | 22* | -5 | -1 | 1
c1ccc(OCc2nn3c(-c4n[nH]c5c4CCC5)nnc3s2)cc1 | 8 | 47* | 3 | 12
COc1ccc2oc(C(=O)Nc3ccc(N4CCOCC4)cc3)c(C)c2c1 | 9 | 86* | 13 | 25
O=C(O)CCN1C(=O)c2ccc(NC(=O)c3ccco3)cc2C1=O | 4 | 1 | -1 | 0
Cc1ccc(-c2nn(-c3ccccc3)cc2C2CC(c3cccs3)=NN2C(=O)CCCC(=O)O)cc1 (centres undefined) | -7 | 19 | 24 | 9
O=C1NC[C@H](CCCCN2C[C@H](Cc3ccc(O)cc3)N(Cc3ccccc3)C(=O)C2=O)N(Cc2ccccc2)C1=O | -5 | · | 15 | 7
Cc1cc(N2CCN(C(=O)OC(C)(C)C)C[C@H]2C)ccc1N1CC[C@@H](O)C1 | · | · | · | 0
CC(=O)CC[C@H]1CC[C@]2(CCCN(C(=O)C(C)(C)C)C2)O1 | · | · | · | 2
CC(=O)Nc1ccc(/C=C/C(=O)c2ccc3c(c2)OCCO3)cc1 | 19 | 9 | 0 | 10
CN(C)c1ccc(/C=C(/C#N)C(=O)Nc2nc3c(s2)CCN(Cc2ccccc2)C3)cc1 | 6 | · | 57* | 2
CC(=O)c1ccc(N2CCN(S(=O)(=O)c3ccc4c(c3)NC(=O)CC(=O)N4)CC2)cc1 | -2 | 6 | -6 | 3
C=CCn1c(SCC(=O)c2ccc(CNC(C)=O)o2)nc2ccccc2c1=O | 6 | 49* | 0 | 9
COc1ccc2cc(CN(CCc3ccccc3)Cc3nnnn3Cc3ccco3)c(=O)[nH]c2c1 | 22* | 10 | 8 | 9
O=C(NCC1COc2ccccc2O1)c1ccc(NC(=O)C(Cl)Cl)cc1 (centres undefined) | · | · | · | 4
Cc1ccc(S(=O)(=O)Nn2c(C)ccc2C)cc1 | 4 | 67* | 28 | 28
COC(=O)C1=C(\O)CCCC/C=C\1C(=O)O | 22* | · | 3 | 0
N#C/C(=C/c1ccc(N2CCCCCC2)o1)c1cccc(F)c1 | 59* | 0 | 11 | 20
O=C(N/N=C/C=C/c1ccc([N+](=O)[O-])cc1)c1cccs1 | 2 | 49* | 5 | 3

Assay outcomes: PubChem, several laboratories
